Screens from PubChem.
PvdQ acylase: P. aeruginosa PvdQ acylase inhibitors, primary screen, biochemical, fluorescence, plate reader and imaging, single point | 340,000 compounds, 0.063% hits | purified PvdQ acylase | PvdQ acylase [Pseudomonas aeruginosa LESB58] | inhibition, % at 10 µM; in the data active = inhibition above about 30%, passing the limit was not always enough;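 also: 0% = vehicle neutral wells and 100% = reference inhibitor wells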
PHOSPHO1 inh: PubChem AID 1565; recombinant PHOSPHO1, absorbance phosphatase assay; inhibition, % at 13.3 µM; 290,000 compounds, 1.1% hits; in the data active = inhibition above about 60%
Target sequence (Q8TCT1 whole entry, looked up): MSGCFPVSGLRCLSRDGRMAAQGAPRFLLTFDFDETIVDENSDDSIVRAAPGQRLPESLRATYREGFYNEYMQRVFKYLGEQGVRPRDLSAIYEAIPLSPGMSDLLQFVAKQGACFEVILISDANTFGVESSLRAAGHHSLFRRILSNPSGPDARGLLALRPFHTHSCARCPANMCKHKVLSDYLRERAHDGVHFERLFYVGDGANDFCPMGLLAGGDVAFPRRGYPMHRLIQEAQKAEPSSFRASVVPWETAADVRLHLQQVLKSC
VIM-2 inh: VIM-2 metallo-beta-lactamase inhibitors, primary screen, biochemical, epi-absorbance readout, Pseudomonas aeruginosa enzyme; purified VIM-2, nitrocefin hydrolysis, epi-absorbance fluorescence; inhibition, % at 5.6 µM; 290,000 compounds, 0.89% hits; AID 1527, 2009;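 active = inhibition above the mean of all tested compounds plus 3 SD, cutoff set per screening run, cut at about 7.5% in these data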;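 also: red hydrolysis product quenches plate fluorescence so inhibitors raise well fluorescence; 0% = enzyme with DMSO and 100% = DMSO without enzyme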
IMP-1 inh: IMP-1 metallo-beta-lactamase inhibitors, primary screen, biochemical, epi-absorbance readout, Pseudomonas aeruginosa enzyme; metallo-beta-lactamase IMP-1 (Pseudomonas aeruginosa); purified IMP-1, nitrocefin hydrolysis, epi-absorbance fluorescence; inhibition, % at 5.6 µM; 290,000 compounds, 0.45% hits; AID 1556, 2009;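 active = inhibition above the mean plus 3 SD of all compounds in the same screening run, cut at about 4.5% in these data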;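 also: 0% = IMP-1 with DMSO and 100% = DMSO wells lacking enzyme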
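System: Purified IMP-1 | Read-out basis: Percent enzyme inhibition | Controls: IMP-1 with DMSO as 0%, enzyme-free DMSO as 100% | Replicates: One well per compound | Doses: 5.6 µM nominal single concentration | Detection: Epi-absorbance fluorescence, 480 nm excitation, 530 nm emission | Incubation: 25 °C, 15 min preincubation, 25 min reaction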
CR mimetic SO: reduction of superoxide in aged yeast, primary screen, HTS. superoxide response (% of plate mean), % at 10 µM. S. cerevisiae aged cells, superoxide DHE fluorescence; hits give low values. AID 2690, 2010. 330,000 compounds, 0.18% hits;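 active = superoxide response under a set limit, about three screen SD below normal, cut at about 65% in these data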;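 also: yeast aged for seven days with compound at 30 °C before DHE staining; 100% = average MFI of all compound-treated wells on the plate with controls excluded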
Superoxide pick: superoxide lowering in aged yeast cells, confirmation, cherry picked compounds | shares compounds with CR mimetic SO | S. cerevisiae aging, superoxide DHE fluorescence; hits give low values | superoxide response (% of plate), % at 10 µM | 850 compounds, 1% hits | AID 434994, 2010;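 active = superoxide signal below 65% of the plate average of sample wells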;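 also: cells aged with compound for 7 days at 30 degrees C before staining; 100% equals mean DHE fluorescence of all compound wells on the plate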
DHE counter: DHE quenching or ROS scavenging interference in aged yeast, artefact control for yeast caloric restriction mimetic project, S. cerevisiae BY4741, flow cytometry; shares compounds with CR mimetic SO; DHE fluorescence; hits give low values; fluorescence response, % at 10 µM; 850 tested, under 10 active; AID 435000, 2010;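 active = fluorescence response below 15%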;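 also: percent of the mean fluorescence averaged over all compound wells on the plate; lower means stronger quenching of DHE signal or ROS scavenging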
Numbers without * were called inactive; nt = no result shown. The list is not random: actives were taken first. Their share in the collection is about 2.2%.

SMILES	PvdQ acylase	PHOSPHO1 inh	VIM-2 inh	IMP-1 inh	CR mimetic SO	Superoxide pick	DHE counter
CCOc1ccc(-c2c(C(=O)N/N=C/c3c[nH]c4ccccc34)nnn2-c2nonc2N)cc1	9.2	34.4	-1.6	-0.9	106.5	nt	nt
Cc1c(Cc2ccccc2)c(NCCN(C)C)n2c(nc3ccccc32)c1C#N	1.9	19.5	0.1	-2.0	58.7*	81.8	119.4
CC(O)[C@H](NC(=O)C1CCN(C(=O)[C@H](Cc2ccccc2)NC(=O)OC(C)(C)C)CC1)C(=O)O (some centres not stated)	-12.8	20.3	0.5	-1.4	100.8	nt	nt
Cc1ccc(-n2c(C)cc(C)c(C#N)c2=O)cc1C	-5.6	49.0	-3.3	-5.1	62.0*	100.3	102.7
Cc1c(Br)c([N+](=O)[O-])nn1CC(=O)N1CCN(C23CC4CC(CC(C4)C2)C3)CC1	-10.7	3.9	-3.2	-2.2	97.8	nt	nt
Cc1ccc(N=C2NC(=O)/C(=C/c3cccs3)S2)cc1C	-8.6	11.7	-3.1	-1.9	59.4*	93.5	90.4
Cc1ccc(-c2nc3ccccc3c(=O)n2O)cc1	10.3	nt	-3.3	-3.9	58.5*	92.5	110.6
COc1cc(C(=O)NCCC(=O)NCCCN2CCCCC2C)cc(OC)c1OC (configuration not stated)	-17.8	10.2	-1.9	-4.2	62.4*	123.1	111.8
CC(=O)c1ccc(N2CCN(S(=O)(=O)c3ccc4ccccc4c3)CC2)cc1	-9.4	nt	nt	nt	115.9	nt	nt
Cc1ccc(S(=O)(=O)Nc2c(C)cc(C)nc2Cl)cc1	-16.5	15.9	0.0	0.4	49.8*	101.5	106.8
CCOC(=O)c1ccc(NC(=O)CSc2ccc(-c3ccccn3)nn2)cc1	0.2	37.0	1.5	-3.9	113.5	115.9	90.8
Cc1cc(NC(=O)CCC(=O)N(Cc2ccco2)C2(C(=O)NC3CCCCC3)CCCC(C)C2)no1 (configuration not stated)	0.2	6.5	-1.1	-1.0	100.2	nt	nt
CN(c1ccc(C(=O)O)cc1)S(=O)(=O)c1ccccc1	-2.3	-11.6	-4.8	-3.3	101.8	113.8	106.4
Cc1nn(-c2nnc(NC3CCCCC3)nn2)c(C)c1Br	-6.5	-5.0	-0.7	-1.2	89.4	nt	nt
CCC(C)c1ccc(S(=O)(=O)N2CCN(c3ccccn3)CC2)cc1 (configuration not stated)	-28.1	nt	-0.6	-0.5	86.2	nt	nt
CCCCc1cc(=O)oc2cc(OCC(=O)N3CCC(C(=O)O)(c4ccccc4)CC3)ccc12	7.4	33.8	-4.4	-2.9	64.0*	112.7	94.8
CCn1c(SCC(=O)Nc2nccs2)nnc1-c1ccc(S(=O)(=O)N2CCCCCC2)cc1	-10.0	30.3	-0.9	-1.1	103.1	nt	nt
CC1=C(C)C(=O)N(c2ccc(C(=O)O)cc2)C1=O	-21.1	-1.0	-0.4	-1.9	102.8	nt	nt
COc1cc(Cl)c(S(=O)(=O)N2CCCC2)cc1Cl	-12.2	8.0	-0.9	-4.4	87.4	92.0	97.3
O=C(CSc1ccc(-c2ccccn2)nn1)Nc1ccc(F)cc1F	-6.8	13.0	-3.1	-5.9	107.7	103.2	106.3
N#C/C(=C\c1ccc(O)c(Br)c1)C(=O)NCc1ccccc1	-2.3	23.6	-0.9	-0.7	102.1	nt	nt
Cc1ccc(NC2=NCCC2)cc1Cl	-17.0	-47.7	4.1	-0.4	64.9*	91.4	99.8
CCN(CC)C(=O)CCn1nc(-c2ccc(C)cc2)c2ccccc2c1=O	-13.7	11.4	1.9	-3.1	37.0*	99.8	93.7
COc1ccc(Cl)cc1S(=O)(=O)N1CCCC1=O	-19.1	47.7	-1.8	-1.9	97.8	108.8	98.7
CN1CC(=O)Nc2ccc(Br)cc2C1=O	-2.2	24.1	-0.7	-1.7	64.9*	93.5	98.3
SMILES	PvdQ acylase	PHOSPHO1 inh	VIM-2 inh	IMP-1 inh	CR mimetic SO	Superoxide pick	DHE counter
Nc1cc2c3c(cccc3c1)C(=O)N(CCN1CCCC1)C2=O	-6.2	1.0	4.1	2.8	48.1*	100.5	105.3
CSc1nc(N2CCOCC2)c2c(c1C#N)CC(C)(C)OC2	-7.4	12.1	-2.1	-0.1	93.8	nt	nt
CCN(C(=O)N1CCOCC1)c1ccccc1C	-18.8	44.9	-0.9	-2.7	97.7	nt	nt
CC12CCC=CC1=C(C=O)C1C2CCC2(C)C(O)CCC12 (configuration not stated)	9.7	nt	nt	nt	nt	nt	nt
CCOC(=O)C(CC)n1cnc2c(nnn2-c2cccc(OC)c2)c1=O (configuration not stated)	-6.1	56.5	-2.6	-6.2	65.1*	107.3	94.9
COc1ccc(Cl)c2c1[nH]c1nc(SCc3cccnc3)nnc12	-14.1	28.3	1.6	-3.3	106.2	nt	nt
O=C(c1cccc(F)c1)N1CCN(c2cccc(C(F)(F)F)c2)CC1	-4.1	15.6	-3.2	-2.5	100.2	92.5	88.7
OC(CN1CCCCC1)Cn1c2ccccc2c2ccccc21 (configuration not stated)	-9.1	-2.6	0.3	1.0	46.2*	94.9	102.1
Cc1cc(Oc2ccc(=O)n(C)n2)nc(SCCOc2ccccc2)n1	-3.7	-0.3	0.3	-1.5	14.6*	106.9	93.0
Cc1cc(-c2n[nH]c(=S)n2Cc2ccco2)nn1C	-3.0	-29.4	-0.8	-3.1	65.0*	101.6	98.4
Cc1c(F)cccc1NS(=O)(=O)c1ccccc1C#N	-10.4	-15.6	-0.8	-0.1	89.7	104.5	92.2
NC1=NC(=O)C(c2ccccc2)(c2ccccc2)S1	-10.4	nt	nt	nt	nt	nt	nt
OCCN(CCO)CC(O)Cn1c2ccccc2c2ccccc21 (configuration not stated)	-2.5	5.1	-0.7	-4.6	124.1	91.2	99.3
CS(=O)(=O)N(CC(O)Cn1c2ccccc2c2ccccc21)c1ccccc1 (configuration not stated)	-9.0	9.2	-2.5	-3.1	113.9	nt	nt
CC1(C)CC(NCc2cccc([N+](=O)[O-])c2)CC(C)(C)N1	-10.3	15.0	-1.2	-2.1	62.2*	112.2	88.4
NS(=O)(=O)c1ccc(CCNC(=O)CNC(=O)COc2ccccc2)cc1	17.6	nt	-1.3	2.9	55.3*	97.8	89.5
CCCOc1ccc(/C=C2/C(=O)ON=C2C)cc1OCC	-15.1	42.2	2.1	-1.6	97.8	nt	nt
Cc1cc(C)n2nc(-c3ccccc3)c(-c3ccccc3)c2n1	-16.4	18.9	-1.7	-2.9	92.9	95.1	91.7
COc1ccc(NC(=O)c2ccc(S(=O)(=O)N3CCOCC3)o2)cc1	-6.9	37.7	-2.8	-1.5	64.2*	94.7	91.0
CCN(Cc1ccccc1)S(=O)(=O)c1ccc(C(=O)Nc2nnc(C)o2)cc1	-16.2	23.8	-7.5	-3.8	82.2	87.0	99.9
COC(=O)CSc1ncnc2c1cnn2Cc1ccccc1	-14.1	13.3	-4.5	-5.5	93.7	nt	nt
Fc1cccc2sc(Nc3nc4ccccc4s3)nc12	-2.2	-36.8	-4.2	-3.2	65.3*	93.4	109.5
